Reference: ChEMBL document CHEMBL2034936, “Discovery and extensive in vitro evaluations of NK-HDAC-1: a chiral histone deacetylase inhibitor as a promising lead” (J Med Chem, 2012)
Values after ≈ are worked out from the molar mass of the structure shown.

Experiments:
[1] = test system: HOP-92; test: cells; format: functional; settings: Homo sapiens, HOP-92, 72 h
[2] = Half life in mouse liver microsomes; format: ADME, Microsome
[3] = test system: ACHN; test: cells; format: functional; settings: Homo sapiens, 72 h
[4] = cells; format: functional; settings: Homo sapiens, NCI/ADR-RES, 72 h
[5] = test system: UACC-257; test: cells; format: functional; settings: Homo sapiens, UACC-257, 72 h
[6] = Half life in artificial gastric fluid; format: physicochemical
[7] = test system: SR; test: Growth inhibition of human SR cells after 72 hrs by MTS assay; format: functional
[8] = test system: SN12C; test: cells; format: functional; settings: Homo sapiens, 72 h
[9] = test system: PC-3; test: cells; format: functional; settings: Homo sapiens, PC-3, 72 h
[10] = test system: NCI-H322M; test: Growth inhibition of human NCI-H322M cells after 72 hrs by MTS assay; format: functional
[11] = test system: OVCAR-4; test: cells; format: functional; settings: Homo sapiens, OVCAR-4, 72 h
[12] = Half life in mouse plasma; format: ADME, cell-free
[13] = test system: TK-10; test: cells; format: functional; settings: Homo sapiens, TK-10, 72 h
[14] = test system: CCRF-CEM; test: Growth inhibition of human CCRF-CEM cells after 72 hrs by MTS assay; format: functional
[15] = test system: NCI-H460; test: Growth inhibition of human NCI-H460 cells after 72 hrs by MTS assay; format: functional; settings: NCI-H460, 72 h
[16] = test system: 786-0; test: cells; format: functional; settings: Homo sapiens, 786-0, 72 h
[17] = Solubility in pH 7.4 PBS buffer; format: physicochemical
[18] = Apparent permeability from basolateral to apical side in human Caco2 cells at 10 uM; format: ADME, cell-based; settings: Caco-2
Outline: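 Caco-2 monolayers, test compound at 10 μM. Apparent permeability measured in both directions, apical to basolateral and basolateral to apical. Efflux ratio = P_app B to A / P_app A to B. Run by a contract lab following published methods. Mean of three independent triplicate experiments.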

[19] = test system: KM12; test: cells; format: functional; settings: Homo sapiens, KM12, 72 h
[20] = test system: NCI-H522; test: cells; format: functional; settings: Homo sapiens, NCI-H522, 72 h
[21] = biological target: Histone deacetylase (Homo sapiens) (UniProt Q13547+O15379+Q9UBN7+Q92769+Q9UQL6+Q8WUI4+Q9BY41+Q96DB2+P56524+Q9UKV0+Q969S8); test: Inhibition of HDAC in human MDA-MB-231 cells assessed as stimulation of histone H3 acetylation at 0.5 uM by Western blot; format: cell-based; settings: TDE = time-dependent effect
Outline: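 Time course in MDA-MB-231 cells at 0.5 μM, sampled from 3 h up to 24 h. Lysed in RIPA (pH 7.5, protease and phosphatase inhibitors) at 4 °C, then 60 μg protein run on SDS-PAGE. Western blot with anti-acetyl-histone H3 and ECL detection.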

[22] = test system: NCI-H226; test: cells; format: functional; settings: Homo sapiens, NCI-H226, 72 h
[23] = test system: OVCAR-5; test: Growth inhibition of human OVCAR5 cells after 72 hrs by MTS assay; format: functional; settings: OVCAR-5, 72 h
[24] = test system: SNB-19; test: cells; format: functional; settings: Homo sapiens, SNB-19, 72 h

CC(C)[C@@H](c1nc2ccccc2o1)n1cc(/C=C/C(=O)NO)nn1
GI50 [1]: 10 nM | half-life [2]: 3.25 h | GI50 [3]: 210 nM | GI50 [4]: 27 nM | GI50 [5]: 88 nM | half-life [6]: 9.4 h | GI50 [7]: 90 nM | GI50 [8]: 360 nM | GI50 [9]: 120 nM | GI50 [10]: 140 nM | GI50 [11]: 700 nM | half-life [12]: 32 h | GI50 [13]: 44 nM | GI50 [14]: 110 nM | GI50 [15]: 150 nM | GI50 [16]: 170 nM | solubility [17]: 20 µg/mL (≈ 61.1 µM) | Papp B→A at 10 µM [18]: 7.61 ×10⁻⁶ cm/s | GI50 [19]: 230 nM | GI50 [20]: 13 nM | inhibition [21]: tde | GI50 [22]: 540 nM | GI50 [23]: 140 nM | GI50 [24]: 430 nM
